The values that follow come from ChEMBL document CHEMBL1154633, “Synthesis and biological evaluation of 2-alkynyl-N6-methyl-5'-N-methylcarboxamidoadenosine derivatives as potent and highly selective agonists for the human adenosine A3 receptor” (J Med Chem, 2009).

Active and inactive are the calls of the source. The rule behind the calls is not given here.

For one assay, the target named is Adenosine receptor A2a (Homo sapiens, UniProt P29274). Description: Displacement of [3H]NECA from human recombinant adenosine A2A receptor expressed in CHO cells. Format: cell-based. The essentials: (§1)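 Competition binding in 96-well microplates with radioligand [3H]NECA on CHO cells stably transfected with human recombinant A2AR or A3R. Ki of unlabeled compound from displacement of specific binding, with 95% confidence intervals.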
For orientation: Displacement assays read how much labelled ligand stays bound in the presence of the test substance.

The target of assay [1] is Adenosine receptors; A1 & A3 (Homo sapiens) (UniProt P30542+P0DMS8). Description: Selectivity ratio of Ki for human recombinant adenosine A1 receptor to Ki for human recombinant adenosine A3 receptor. The method, boiled down: (§2)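 Selectivity is Ki at human A1R (displacement of [3H]CCPA) or at human A2AR (displacement of [3H]NECA) divided by Ki at human A3R (displacement of [3H]NECA). All receptors stably expressed in CHO cells, competition experiments in 96-well microplates.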

The next assay addresses T1, Adenosine receptor A1 (Homo sapiens, UniProt P30542).
T1 sequence (P30542 whole entry): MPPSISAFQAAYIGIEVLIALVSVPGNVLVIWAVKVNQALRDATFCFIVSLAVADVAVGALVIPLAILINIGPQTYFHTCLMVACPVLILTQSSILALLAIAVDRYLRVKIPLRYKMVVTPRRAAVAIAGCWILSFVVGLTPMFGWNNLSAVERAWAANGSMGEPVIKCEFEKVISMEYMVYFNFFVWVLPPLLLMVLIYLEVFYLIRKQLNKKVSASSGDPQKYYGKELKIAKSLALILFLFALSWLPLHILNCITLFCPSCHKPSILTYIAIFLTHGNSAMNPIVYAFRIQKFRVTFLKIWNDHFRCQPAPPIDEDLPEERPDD
Description: Displacement of [3H]CCPA from human recombinant adenosine A1 receptor expressed in CHO cells. Format: cell-based.

Assay [2] deals with T2, Adenosine receptor A3 (Homo sapiens, UniProt P0DMS8).
T2 sequence (P0DMS8 whole entry): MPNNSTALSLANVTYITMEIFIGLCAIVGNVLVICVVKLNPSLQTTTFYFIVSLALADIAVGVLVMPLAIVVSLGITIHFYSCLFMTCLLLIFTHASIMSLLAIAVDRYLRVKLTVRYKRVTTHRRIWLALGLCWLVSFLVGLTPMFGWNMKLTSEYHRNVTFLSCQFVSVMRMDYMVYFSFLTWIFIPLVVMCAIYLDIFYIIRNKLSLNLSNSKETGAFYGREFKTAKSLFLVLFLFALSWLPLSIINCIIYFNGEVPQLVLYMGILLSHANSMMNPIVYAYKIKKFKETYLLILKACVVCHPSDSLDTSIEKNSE
Briefly: Agonist activity at human recombinant adenosine A3 receptor expressed in CHO cells assessed as nonradiaoactive DELFIA Eu-GTP binding treated for 15 mins before addition of Eu-GTP measured after 45 mins by time-resolved fluorometric method. Format: cell-based.

For assay [3], the target named is T3, Adenosine receptor A3 (Homo sapiens) (UniProt P0DMS8).
T3 sequence (whole entry): T2 sequence (P0DMS8 whole entry)
Description: Agonist activity at human recombinant adenosine A3 receptor expressed in CHO cells assessed as nonradiaoactive DELFIA Eu-GTP binding treated for 15 mins before addition of Eu-GTP measured after 45 mins by time-resolved fluorometric method relative to Cl-IBMECA. The class given is cell-based. Set-up: concentration or dose not given beside the values.

Assay [4] concerns the target T3, Adenosine receptor A3 (Homo sapiens). Briefly: Agonist activity at human recombinant adenosine A3 receptor expressed in CHO cells assessed as nonradiaoactive DELFIA Eu-GTP binding treated for 15 mins before addition of Eu-GTP measured after 45 mins by time-resolved fluorometric method in presence of increasing saponin concentration. Format: cell-based.
Assay [5] deals with T2, Adenosine receptor A3. Description: Displacement of [3H]NECA from human recombinant adenosine A3 receptor expressed in CHO cells. Format: cell-based. The method, boiled down: as §1
The next assay is filed under the species Homo sapiens. Description: Selectivity ratio of Ki for human recombinant adenosine A2A receptor to Ki for human recombinant adenosine A3 receptor. The method, boiled down: as §2
In assay [6] the target is T3, Adenosine receptor A3 (Homo sapiens). Description: Ratio of Cl-IBMECA EC50 to compound EC50 for human recombinant adenosine A3 receptor expressed in CHO cells. The class given is cell-based.

Chain of Adenosine receptor A2a (P29274 whole entry): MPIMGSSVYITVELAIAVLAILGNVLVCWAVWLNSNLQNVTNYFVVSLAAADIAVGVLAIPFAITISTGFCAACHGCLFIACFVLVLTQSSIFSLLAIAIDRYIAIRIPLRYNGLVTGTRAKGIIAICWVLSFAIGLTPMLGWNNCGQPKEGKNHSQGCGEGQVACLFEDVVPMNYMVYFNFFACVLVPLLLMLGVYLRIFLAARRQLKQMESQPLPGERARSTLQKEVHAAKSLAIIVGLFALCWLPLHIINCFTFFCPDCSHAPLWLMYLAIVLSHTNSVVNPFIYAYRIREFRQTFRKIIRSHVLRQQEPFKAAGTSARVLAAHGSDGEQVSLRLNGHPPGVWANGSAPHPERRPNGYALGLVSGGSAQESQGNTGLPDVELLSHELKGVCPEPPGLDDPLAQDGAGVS

In general, Ki refers to a measure of affinity in units of concentration, obtained from inhibition or displacement. One may read the EC50 as the concentration that produces a half-maximal response. For `CNC(=O)[C@H]1O[C@@H](n2cnc3c(NC)nc(C#Cc4ccccc4)nc32)[C@H](O)[C@@H]1O`, the Ki at Adenosine receptor A2a turned out to be 41700 nM; on Adenosine receptor A1 it was 32800 nM; at Adenosine receptor A3 [5], 0.44 nM. Besides, the values for the Ratio Ki (in assay [1]; in the assay listed under Homo sapiens) were 76500 and 97000, respectively. In addition, the EC50 on Adenosine receptor A3 [2] worked out at 151 nM. Besides, the Activity in assay [3] came to 100%. Besides, the result in assay [4] was inactive.

For `CNC(=O)[C@H]1O[C@@H](n2cnc3c(NOC)nc(C#Cc4ccccn4)nc32)[C@H](O)[C@@H]1O`, the values for the Ratio Ki (in [1]; in the assay listed under Homo sapiens) were 3600 and 16400, respectively. The EC50 on Adenosine receptor A3 [2] is 52 nM. In assay [3], the Activity stood at 100%. Further, the Ratio EC50 in assay [6] turned out to be 7. In addition, in assay [4], the result was inactive.

Turning to `CONc1nc(C#Cc2ccccn2)nc2c1ncn2[C@@H]1O[C@H](CO)[C@@H](O)[C@H]1O`, the Activity in assay [3] turned out to be 9%.

In the case of `CNC(=O)[C@H]1O[C@@H](n2cnc3c(NOC)nc(C#Cc4ccc(F)cc4)nc32)[C@H](O)[C@@H]1O`, the Ratio Ki in assay [1] is 1600; in the assay listed under Homo sapiens it was 9800. For the same molecule, on Adenosine receptor A3 [2], the EC50 is 210 nM. Further, in assay [3], the Activity was determined as 100%. Besides, the outcome in assay [4] was inactive.

For `CNC(=O)[C@H]1O[C@@H](n2cnc3c(NC)nc(C#Cc4ccc(F)cc4)nc32)[C@H](O)[C@@H]1O`, the figures for the Ki at Adenosine receptor A2a, on Adenosine receptor A1 and at Adenosine receptor A3 [5] were 12700 nM, 5310 nM and 0.43 nM, respectively. Further, the values for the Ratio Ki (in assay [1]; in the assay filed under Homo sapiens) were 12500 and 29500, respectively. At Adenosine receptor A3 [2], the EC50 was 190 nM. Besides, the Activity in [3] was determined as 100%. Also, the outcome in assay [4] was inactive.

As to `CNC(=O)[C@H]1O[C@@H](n2cnc3c(NC)nc(C#Cc4ccccn4)nc32)[C@H](O)[C@@H]1O`, the Ki at Adenosine receptor A2a was 24300 nM; on Adenosine receptor A1, 8740 nM; at Adenosine receptor A3 [5], 0.4 nM. Also, the Ratio Ki is 22000 in assay [1] and 61000 in the assay filed under Homo sapiens. In addition, on Adenosine receptor A3 [2], the concentration for a half-maximal effect (EC50) was 46 nM. In addition, the Activity in assay [3] was found to be 100%. Moreover, the Ratio EC50 in assay [6] stood at 7. In addition, the outcome in assay [4] was inactive.

Regarding `CNc1nc(C#Cc2ccccc2)nc2c1ncn2[C@@H]1O[C@H](CO)[C@@H](O)[C@H]1O`, the values for the Ratio Ki (in [1]; in the assay listed under Homo sapiens) were 500 and 2500, respectively. The EC50 on Adenosine receptor A3 [2] is 290 nM. Further, the Activity in assay [3] worked out at 65%.

Take `CNC(=O)[C@H]1O[C@@H](n2cnc3c(NOC)nc(C#Cc4ccccc4)nc32)[C@H](O)[C@@H]1O`: the Ratio Ki in assay [1] worked out at 4800; in the assay listed under Homo sapiens, 8600. Further, the EC50 on Adenosine receptor A3 [2] was 120 nM. Moreover, in assay [3], the Activity came out at 100%. Further, the outcome in assay [4] was inactive.

Regarding `CONc1nc(C#Cc2ccccc2)nc2c1ncn2[C@@H]1O[C@H](CO)[C@@H](O)[C@H]1O`, the Ratio Ki is 300 in assay [1] and 1100 in the assay filed under Homo sapiens. Also, the EC50 at Adenosine receptor A3 [2] is 320 nM. Further, the Activity in [3] amounted to 55%. For the same molecule, the Ki at Adenosine receptor A3 [5] was found to be 3.8 nM.

In the case of `CNC(=O)[C@H]1O[C@@H](n2cnc3c(NCc4ccc(I)cc4)nc(Cl)nc32)[C@H](O)[C@@H]1O`, the EC50 at Adenosine receptor A3 [2] came to 363 nM.
